Bioassay records (PubChem)
Only some compounds are listed: those with a hit (about 1.4% of all), similar ones and a draw of the others.
NR2E3 ag-1: NR2E3 (human) agonism. Q9Y5X4. GST-NR2E3/biotin-RetCOR TR-FRET, 1536-well. inhibition of corepressor binding, % at 4.78 µM. actives 0.12% (n = 320,000). AID 2300;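 active = percent inhibition above the cutoff of mean plus 3 SD of all tested compounds, set per screening campaign, cut at about 20% in these data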;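 also: 0% = DMSO wells and 100% = biotin wells as full block of FRET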
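Format: 1536-well format; test system: GST-NR2E3 and biotin-RetCOR proteins; read-out basis: percent inhibition of TR-FRET ratio; timing: 5 h incubation at 4 °C; detection: time-resolved FRET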
PG9 Ab binder: PG9 antibody binding by small molecule. actives 0.43% (n = 360,000). inhibition, % at 6.7 µM. TR-FRET gp120-PG9 antibody binding. AID 624416; in the data active = inhibition above about 8.5%
NR1D1 modulator: modulators of human Rev-erb alpha DNA binding; activity, % at 10 µM; AID 1259318; P20393; actives 0.79% (n = 370,000); Rev-erbα–FITC-DNA binding, fluorescence polarization, 90 min;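 active = activity above about 14%, limit read from the data; passing the limit was not always enough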;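 also: 0% = DMSO wells with 35 nM protein and 100% = DMSO wells with 750 nM protein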
Target sequence (P20393 whole entry, looked up): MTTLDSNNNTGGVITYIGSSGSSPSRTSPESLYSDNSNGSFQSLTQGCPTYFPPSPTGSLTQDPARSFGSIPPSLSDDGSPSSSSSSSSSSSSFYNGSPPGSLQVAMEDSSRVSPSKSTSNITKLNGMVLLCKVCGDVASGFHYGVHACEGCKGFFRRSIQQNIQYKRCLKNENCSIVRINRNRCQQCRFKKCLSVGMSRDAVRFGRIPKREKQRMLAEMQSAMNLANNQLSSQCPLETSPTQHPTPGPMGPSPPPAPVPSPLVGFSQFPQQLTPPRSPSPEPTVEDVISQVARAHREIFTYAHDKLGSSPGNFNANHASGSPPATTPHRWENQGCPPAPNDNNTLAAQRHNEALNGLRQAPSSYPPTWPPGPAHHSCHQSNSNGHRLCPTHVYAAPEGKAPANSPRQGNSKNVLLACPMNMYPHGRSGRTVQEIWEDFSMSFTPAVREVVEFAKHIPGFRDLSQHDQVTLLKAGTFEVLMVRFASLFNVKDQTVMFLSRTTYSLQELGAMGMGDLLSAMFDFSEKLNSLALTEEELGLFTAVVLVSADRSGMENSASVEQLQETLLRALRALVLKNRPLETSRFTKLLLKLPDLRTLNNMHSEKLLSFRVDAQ
NR2E3 ag-2: agonists of human NR2E3 nuclear receptor. Q9Y5X4. CHO-S Gal4-NCOR/VP16-NR2E3 two-hybrid, luciferase. inhibition of corepressor binding, % at 3.98 µM. actives 0.35% (n = 360,000);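 active = inhibition above the mean of all tested compounds plus 3 SD, cut at about 70% in these data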;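 also: 0% = DMSO with NR2E3 transfected cells and 100% = cells lacking NR2E3 construct; higher means lower luciferase signal from less NR2E3 corepressor binding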
NR1D1 mod conf: confirmation of modulators of human Rev-erb alpha DNA binding; shares compounds with NR1D1 modulator; Rev-erb alpha FITC-DNA binding, fluorescence polarization, 90 min; activation, % at 25 µM; actives 61% (n = 3,000); AID 1259319;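 active = activation at or above a set limit, or at least 3 SD above the negative control mean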;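 also: 0% = 35 nM protein with DMSO and 100% = 750 nM protein high control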
RORg DNA counter: affects RORgamma DNA binding in a Rev-erb alpha counter-screen. shares compounds with NR1D1 modulator. purified RORgamma protein-FITC-DNA binding, fluorescence polarization. IC50, µM. actives 8% (n = 910). AID 1259320;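 active = Compounds whose fitted half-maximal concentration for disrupting protein-DNA binding is below 10 micromolar; the record names Rev-erb in its text, so the target is in doubt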
* hit, by the source's call; i = inactive; . = not tested or not shown.

SMILES	NR2E3 ag-1	PG9 Ab binder	NR1D1 modulator	NR2E3 ag-2	NR1D1 mod conf	others
CCn1ncc(CNC(=O)C2(C)CC2(Cl)Cl)c1C (centres undefined)	-0.1	-1.1	7.3	-2.6	.
O=C1CN(C(=O)COC(=O)c2cccs2)c2ccccc2N1	-0.4	1.5	-3.4	-9.3	.
CCOC(=O)c1c(NC(=O)c2c(Br)cnn2CC)sc(C)c1C	-1.9	1.4	28.1*	-30.7	11.7
Cc1cc(N2CCN(C(=O)OC(C)(C)C)C[C@H]2C)ccc1Br	.	-0.8	14.8*	.	3.6
COc1ccc2[nH]cc(S(=O)(=O)c3ccc(F)cc3)c(=O)c2c1	2.2	-0.5	2.2	-16.0	.
CCOC(=O)CNC(=O)CSc1nc2c(C)cccc2cc1CC	6.2	4.6	-2.2	13.6	.
COc1cccc(NC(=O)CN2C(=O)NC3(CCCCCC3)C2=O)c1	.	1.9	-0.2	6.9	.
CSc1nc2cc(C)nn2c(-c2ccc(C(C)(C)C)cc2)c1C#N	3.9	-2.4	44.4*	-14.9	11.9
COc1ccc(Cc2nc3ccccc3n2CC(=O)N/N=C/c2ccc(C)cc2O)cc1OC	-0.7	-0.7	34.4*	-26.1	44.8*	RORg DNA counter=>40
CCOc1ccc2nc(SCC(=O)N3c4ccccc4Sc4ccccc43)c(C#N)cc2c1	-0.5	-2.6	141.5*	11.0	60.6*	RORg DNA counter=>40
Cn1cc(C(=O)NCc2cccs2)c(=O)c2cc(S(=O)(=O)N3CCCC3)ccc21	-3.1	-1.2	28.1*	-18.2	24.6*
CCN(CC)c1ccc(-c2c(C#N)c(N)nc(OC)c2C#N)cc1	1.7	2.8	177.6*	22.2	136.7*	RORg DNA counter=>40
COc1ccc(-c2cn(-c3ccc(C)cc3C)c(=S)[nH]2)cc1OC	0.1	0.6	23.1*	9.2	-1.5
CCn1cc(C(=O)NCCc2ccc(Cl)cc2)c(=O)c2ccc(C)nc21	.	-1.2	29.1*	5.5	14.5
CSc1ncccc1C(=O)OCC(=O)c1ccc2c(c1)NC(=O)CO2	1.8	1.2	40.4*	2.2	18.0
COc1ccc(CC(=O)NC(=S)Nc2ccc(S(=O)(=O)NC(C)(C)C)cc2)cc1	0.9	0.1	-3.9	-11.7	.
NC(=O)c1c(NC(=O)c2ccccc2)sc2c1CCc1ccccc1-2	1.5	-0.3	47.4*	-122.5	18.3*
CC(=O)c1cccc(NC(=O)Cn2nc(-c3ccc(Cl)cc3)ccc2=O)c1	2.2	0.3	23.3*	-15.7	12.4
Cc1ccc(C(=O)NNCC(=O)Nc2ccc(Cl)cc2F)cc1	.	-0.1	18.2*	3.3	1.2
COC(=O)c1cnc(NC(=O)C2(C)CCN2C(=O)C(C)C)s1 (centres undefined)	.	0.9	-0.1	-25.1	.
CCCc1nc(SCC(=O)O)c2sc(=S)n(-c3ccccc3)c2n1	0.0	1.1	-3.6	-27.8	.
COC(=O)c1c(-c2ccc(Br)cc2)csc1NC(=O)Cc1ccc(OC)c(OC)c1	-1.5	-0.1	-1.1	7.5	.
O=C(c1ccc(CSc2nc3ccncc3[nH]2)cc1)N1CCCCCC1	0.9	-3.4	-2.3	-70.7	.
CCc1noc(C)c1C(=O)Nc1nc(-c2ccc(NC(C)=O)cc2)cs1	3.0	-0.4	-1.0	5.3	.
COc1ccc(CCNC(=O)c2cccn2C)cc1	1.3	-0.5	-4.9	-90.3	.
SMILES	NR2E3 ag-1	PG9 Ab binder	NR1D1 modulator	NR2E3 ag-2	NR1D1 mod conf	others
Cc1cccc(N2CCN(C(=O)CSc3nc4ccccc4nc3N3CC(C)OC(C)C3)CC2)c1C (centres undefined)	-1.3	2.8	10.5	-28.1	.
COc1ccc(-c2cc(=O)oc3c(C)c(OCC(=O)Nc4cccnc4)ccc23)cc1	1.8	-1.4	27.6*	-15.3	1.7
CCOC(=O)c1c(NC(=S)Nc2ccc(C)cc2)sc2c1CCC2	2.6	-1.8	76.1*	-8.7	84.0*	RORg DNA counter=>40
CC(C)C(=O)Nc1cccc(-c2nc3ccccc3o2)c1	0.5	-0.2	21.3*	-108.2	19.0*
CC(Oc1ccc(C(C)(C)C)cc1)C(=O)NC1CC(C)(C)NC(C)(C)C1 (centres undefined)	1.7	0.9	11.8	-14.4	.
CCOC(=O)c1c(NC(=O)CN(CC)CC)sc2c1CCC2	0.6	-2.3	33.4*	-4.6	-0.4
CSCCC(C(=O)Nc1c(C)cccc1C)n1c(-c2ccc(C(F)(F)F)cc2)nc2ccccc21 (centres undefined)	.	0.5	4.0	.	.
COc1ccc(C(=O)OCc2cc(=O)oc3cc(C)ccc23)cc1S(=O)(=O)N1CCOCC1	.	-0.1	-3.4	-33.5	.
Cc1cc(NC(=O)NCC(F)(F)F)no1	0.6	2.4	6.6	14.9	.
Cc1cc(C(=O)NC2CCCc3c2cnn3-c2ccccc2F)nc(C)n1 (centres undefined)	1.5	-1.5	-7.3	-13.7	.
COC(=O)c1c(NC(=O)c2ccc(Br)s2)sc2c1CCC2	9.3	-1.6	25.5*	5.6	28.1*
N#CCCN1CCCc2cc(N=Nc3ccc(C(F)(F)F)cc3)ccc21	-0.7	-1.0	17.5*	-33.5	21.9*
CCOC(=O)c1cc(-c2ccccc2)sc1NC(=O)C(C)OC(=O)c1cccnc1Cl (centres undefined)	2.8	-1.7	19.9*	-12.0	12.7
COc1cc2c(cc1OC)-c1cc3ccc4c(c3c[n+]1CC2)OCO4	-4.0	-10.8	26.8*	-47.0	44.5*	RORg DNA counter=>40
Nc1cc(=O)[nH]c(SCc2ccc(Cl)cc2)n1	-2.1	2.6	1.7	-21.5	.
CCN(CC)C1=CC2=CC(=C(C#N)C#N)CCC2CC1 (centres undefined)	-1.9	-6.6	65.7*	20.2	24.4*
CC(C)(C)OC(=O)NCCc1nc(NC(=O)OCc2ccccc2)sc1C(=O)O	.	-0.1	3.3	.	.
COc1ccccc1-n1cnnc1SCC(=O)Nc1cc(C(C)(C)C)nn1-c1ccccc1	1.9	1.4	1.2	11.6	.
O=C(NCc1ccc(F)cc1)c1cc(-c2ccccn2)nc2ccc(S(=O)(=O)N3CCOCC3)cc12	.	0.5	18.3*	-28.9	19.4*
O=C(OCCN1C(=O)c2cccc3c(N4CCOCC4)ccc(c23)C1=O)c1ccc(Cl)cc1	-1.6	-0.9	78.8*	-22.1	118.8*	RORg DNA counter=>40
CC(C)NC(=O)Nc1cccc2c1O[C@H](CN(C)S(C)(=O)=O)[C@@H](C)CN([C@H](C)CO)C2=O	.	0.2	-2.1	2.4	.
CC1CC(C)CN(c2oc(-c3ccccc3Cl)nc2C#N)C1 (centres undefined)	-2.5	-0.7	17.7*	-17.9	-13.6
COc1ccc(S(=O)(=O)N2CCOCC2)cc1NC(=O)COC(=O)C1CC1C (centres undefined)	2.9	0.6	-8.3	-20.7	.
CCc1cc2cccc(C)c2nc1SCC(=O)NC1CCCC1	1.4	2.7	20.6*	-2.7	10.8
O=C(NCc1cccc(F)c1)c1cccc2c1C(=O)c1ccc(N3CCOCC3)cc1S2(=O)=O	.	-2.5	117.6*	-26.5	87.1*	RORg DNA counter=>40
